In ChEMBL document CHEMBL1949527, “Use of copper(I) catalyzed azide alkyne cycloaddition (CuAAC) for the preparation of conjugated pyrrolo[2,3-a]carbazole Pim kinase inhibitors” (Eur J Med Chem, 2012):

Columns and labels:
[1] = biological target: T1, Serine/threonine-protein kinase pim-1 (Homo sapiens, UniProt P11309); experiment: Inhibition of human recombinant His6-tagged PIM1 expressed in Sf21 cells assessed as residual activity using RSRHSSYPAGT as substrate at 10 uM after 30 mins
Method in brief: (§1)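 Residual activity at 10 μM inhibitor, run in duplicate. Assay buffer was 50 mM Tris/HCl pH 7.5, 0.1 mM EGTA, 0.1% 2-mercaptoethanol. Reactions were stopped with orthophosphoric acid and spotted onto P81 filters.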
Target sequence in this assay (P11309 whole entry, looked up): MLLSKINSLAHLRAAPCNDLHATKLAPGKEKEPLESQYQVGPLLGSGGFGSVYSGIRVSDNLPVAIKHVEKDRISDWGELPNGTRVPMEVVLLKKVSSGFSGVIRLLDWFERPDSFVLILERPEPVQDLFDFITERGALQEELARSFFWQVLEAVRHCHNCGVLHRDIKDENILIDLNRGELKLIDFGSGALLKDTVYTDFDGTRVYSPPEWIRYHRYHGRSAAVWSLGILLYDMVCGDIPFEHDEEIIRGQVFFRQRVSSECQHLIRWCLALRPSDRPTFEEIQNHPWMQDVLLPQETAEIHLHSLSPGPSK

[2] = biological target: T1, Serine/threonine-protein kinase pim-1; experiment: Inhibition of human recombinant His6-tagged PIM1 expressed in Sf21 cells using RSRHSSYPAGT as substrate after 30 mins
Target sequence in this assay (P11309 whole entry): as the sequence (P11309 whole entry, looked up) above

[3] = biological target: T2, Serine/threonine-protein kinase pim-2 (Homo sapiens, UniProt Q9P1W9); experiment: Inhibition of human recombinant PIM2 expressed in Escherichia coli assessed as residual activity using RSRHSSYPAGT as substrate at 10 uM after 30 mins; method in brief: as §1
Target sequence in this assay (Q9P1W9 whole entry, looked up): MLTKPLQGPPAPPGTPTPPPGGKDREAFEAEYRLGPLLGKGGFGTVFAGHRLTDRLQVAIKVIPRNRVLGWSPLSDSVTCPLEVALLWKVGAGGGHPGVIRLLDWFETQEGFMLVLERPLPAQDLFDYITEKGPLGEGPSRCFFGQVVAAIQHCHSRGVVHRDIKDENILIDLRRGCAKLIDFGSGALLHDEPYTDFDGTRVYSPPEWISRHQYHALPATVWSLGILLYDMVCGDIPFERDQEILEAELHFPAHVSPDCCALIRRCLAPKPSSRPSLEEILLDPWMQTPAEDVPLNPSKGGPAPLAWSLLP

[4] = biological target: T3, Serine/threonine-protein kinase pim-3 (Homo sapiens, UniProt Q86V86); experiment: Inhibition of human recombinant His6-tagged PIM3 expressed in Sf21 cells assessed as residual activity using RSRHSSYPAGT as substrate at 10 uM after 30 mins; method in brief: as §1
[5] = biological target: T3, Serine/threonine-protein kinase pim-3; experiment: Inhibition of human recombinant His6-tagged PIM3 expressed in Sf21 cells using RSRHSSYPAGT as substrate after 30 mins
PC-3 = experiment: Cellular uptake in human PC3 cells at 10 uM after 24 hrs by fluorescence microscopy; type: ADME, cell-based; conditions: pc-3, 24 h
Method in brief: (§2)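 PC-3 cells in RPMI-1640 with 10% FBS, 2 mM L-glutamine and penicillin/streptomycin were grown overnight on coverslips, then exposed to 10 μM compound in DMSO (vehicle control 0,1% DMSO) for 24 h. Cells were PBS-washed, fixed 15 min in 4% paraformaldehyde and mounted. Fluorescence microscopy used a DAPI filter. Mean intensity was background-corrected and averaged from three regions in two parallel samples.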

[6] = Drug uptake in human PC3 cell cytoplasm at 10 uM after 24 hrs by fluorescence microscopy; type: ADME, cell-based; conditions: pc-3, 24 h; method in brief: as §2
[7] = Drug uptake in human PC3 cell nucleus at 10 uM after 24 hrs by fluorescence microscopy; type: ADME, cell-based; conditions: pc-3, 24 h; method in brief: as §2
[8] = biological target: T2, Serine/threonine-protein kinase pim-2; experiment: Inhibition of human recombinant PIM2 expressed in Escherichia coli using RSRHSSYPAGT as substrate after 30 mins
Target sequence in this assay (Q9P1W9 whole entry): as the sequence (Q9P1W9 whole entry, looked up) above

Activity [1] [%]	IC50 [2] [nM]	Activity [3] [%]	Activity [4] [%]	IC50 [5] [nM]	Drug uptake (PC-3)	Drug uptake [6]	Drug uptake [7]	IC50 [8] [nM]	Compound
8	315	36	23	235	–	–	–	–	O=Cc1c[nH]c2c1ccc1c3ccccc3n(CCCCn3cc(CO)nn3)c12
9	327	65	28	490	–	–	–	–	C[N+](C)(CCO)Cc1cn(CCCCn2c3ccccc3c3ccc4c(C=O)c[nH]c4c32)nn1
–	–	–	–	–	Not Active	–	–	–	O=Cc1c[nH]c2c1ccc1c3ccccc3[nH]c12
9	105	22	14	108	–	–	–	–	[N-]=[N+]=NCCCCn1c2ccccc2c2ccc3c(C=O)c[nH]c3c21
17	–	66	38	–	–	Active	Not Active	–	CN(C)c1cccc2c(S(=O)(=O)NCc3cn(CCCCn4c5ccccc5c5ccc6c(C=O)c[nH]c6c54)nn3)cccc12
7	8	6	1	13	–	–	–	350	O=Cc1cn2c3c1ccc1c4ccccc4n(c13)CCCC2
